The source made the active and inactive calls. No cut-off for these calls is given here.
Experiments:
Homo sapiens = species: Homo sapiens; experiment: Inhibition of LPS-stimulation dependent TLR4-induced NF-kappaB/AP-1 signaling cascade in human THP1-XBlue-MD2-CD14 cells at 1 uM pre-incubated for 1 hr before LPS-stimulation for 24 hrs by spectrophotometry
Method in brief: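 THP-1-XBlue-MD2-CD14 reporter cells (5 × 10^5/well) pretreated 1 h with compound in DMSO, then stimulated with LPS (1 μg/mL) for 24 h. NF-κB/AP-1 activity read with Quanti-Blue reagent as OD at 655 nm and expressed against vehicle (100%). Five independent experiments in triplicate, means ± SE.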

THP-1 [1] = experiment: Cytotoxicity against human THP1 cells assessed as reduction in cell viability incubated for 24 hrs by WST1 dye based assay; details: THP-1, 24 h
Method in brief: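 Undifferentiated THP-1 cells moved to serum-free medium at 5 × 10^5 cells/well. After 2 h, compounds in DMSO added at 0.125−20 μM and incubated 24 h. Viability read with WST-1 reagent. IC50 taken from four-parameter logistic fits of at least five-point curves, serial measurements in triplicate, means ± SE.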

THP-1 [2] = experiment: Antiinflammatory activity in PMA-differentiated human THP1 cells assessed as inhibition of TNFalpha production at 1 uM pre-incubated for 1 hr before LPS-stimulation for 24 hrs by ELISA; format: functional, cell-based
Method in brief: (§1)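 THP-1 monocytes grown in RPMI 1640 with 10% FBS and antibiotics at 37 °C, plated at 5 × 10^5 cells/well and differentiated to macrophages with phorbol myristate acetate. Pretreated 1 h with compound in DMSO, or DMSO vehicle. Then stimulated with E. coli 0111:B4 LPS (1 μg/mL); unstimulated controls got no LPS. Medium collected after 24 h, cytokine measured by ELISA. Triplicates, three or more independent experiments, means ± SE.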

THP-1 [3] = experiment: Antiinflammatory activity in PMA-differentiated human THP1 cells assessed as inhibition of IL-1beta production at 1 uM pre-incubated for 1 hr before LPS-stimulation for 24 hrs by ELISA; format: functional, cell-based; method in brief: as §1
THP-1 [4] = experiment: Induction of TNFalpha production in PMA-differentiated human THP1 cells at 1 uM pre-incubated for 1 hr before LPS-stimulation for 24 hrs by ELISA; format: cell-based; details: thp-1, 24 h; method in brief: as §1
THP-1 [5] = experiment: Induction of IL-1beta production in PMA-differentiated human THP1 cells at 1 uM pre-incubated for 1 hr before LPS-stimulation for 24 hrs by ELISA; format: cell-based; details: thp-1, 24 h; method in brief: as §1
[6] = biological target: T1, Prostaglandin G/H synthase 1 (Ovis aries, UniProt P05979); experiment: Inhibition of ram seminal vesicle COX1 assessed as reduction in PGE2 production using arachidonic acid substrate by ELISA
T1 sequence (P05979 whole entry): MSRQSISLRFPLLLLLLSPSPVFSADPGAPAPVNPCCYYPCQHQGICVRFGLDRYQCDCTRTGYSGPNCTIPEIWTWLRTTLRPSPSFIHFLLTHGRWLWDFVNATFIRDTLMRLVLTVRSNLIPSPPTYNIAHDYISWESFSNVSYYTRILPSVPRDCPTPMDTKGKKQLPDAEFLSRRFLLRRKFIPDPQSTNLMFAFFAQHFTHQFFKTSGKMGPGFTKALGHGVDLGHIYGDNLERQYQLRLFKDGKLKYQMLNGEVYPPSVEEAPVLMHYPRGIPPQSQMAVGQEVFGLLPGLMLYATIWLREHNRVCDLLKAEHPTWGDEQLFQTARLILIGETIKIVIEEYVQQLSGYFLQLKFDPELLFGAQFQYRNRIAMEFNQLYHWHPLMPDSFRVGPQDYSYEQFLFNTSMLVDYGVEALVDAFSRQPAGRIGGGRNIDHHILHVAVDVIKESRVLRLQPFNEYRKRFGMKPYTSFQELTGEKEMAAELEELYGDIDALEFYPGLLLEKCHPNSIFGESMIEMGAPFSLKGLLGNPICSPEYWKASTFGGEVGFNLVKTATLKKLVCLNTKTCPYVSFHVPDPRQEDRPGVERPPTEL

[7] = biological target: T2, Prostaglandin G/H synthase 2 (Homo sapiens, UniProt P35354); experiment: Inhibition of human recombinant COX2 assessed as reduction in PGE2 production using arachidonic acid substrate by ELISA
T2 sequence (P35354 whole entry): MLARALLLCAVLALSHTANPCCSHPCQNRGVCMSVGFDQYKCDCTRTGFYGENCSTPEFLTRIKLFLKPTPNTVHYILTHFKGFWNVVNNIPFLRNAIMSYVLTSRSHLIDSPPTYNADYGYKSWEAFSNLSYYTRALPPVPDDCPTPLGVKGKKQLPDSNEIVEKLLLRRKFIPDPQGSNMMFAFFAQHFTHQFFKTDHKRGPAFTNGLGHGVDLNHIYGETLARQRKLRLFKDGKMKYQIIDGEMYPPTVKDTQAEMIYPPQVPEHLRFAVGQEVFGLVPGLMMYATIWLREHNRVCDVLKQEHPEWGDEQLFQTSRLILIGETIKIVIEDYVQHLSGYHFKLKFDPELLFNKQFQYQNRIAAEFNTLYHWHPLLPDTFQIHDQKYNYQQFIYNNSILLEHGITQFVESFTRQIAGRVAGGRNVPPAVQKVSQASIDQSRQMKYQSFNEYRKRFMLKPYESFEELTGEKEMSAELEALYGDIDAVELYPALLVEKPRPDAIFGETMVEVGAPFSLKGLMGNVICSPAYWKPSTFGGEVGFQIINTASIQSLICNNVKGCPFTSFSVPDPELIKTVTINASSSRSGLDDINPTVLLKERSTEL

[8] = Selectivity index, ratio of IC50 for inhibition of ram seminal vesicle COX1 to IC50 for inhibition of human recombinant COX2
[9] = biological target: T3, Polyunsaturated fatty acid 5-lipoxygenase (Homo sapiens, UniProt P09917); experiment: Inhibition of human recombinant 5-LOX assessed as reduction in leukotriene B4 synthesis using arachidonic acid substrate by ELISA
T3 sequence (P09917 whole entry): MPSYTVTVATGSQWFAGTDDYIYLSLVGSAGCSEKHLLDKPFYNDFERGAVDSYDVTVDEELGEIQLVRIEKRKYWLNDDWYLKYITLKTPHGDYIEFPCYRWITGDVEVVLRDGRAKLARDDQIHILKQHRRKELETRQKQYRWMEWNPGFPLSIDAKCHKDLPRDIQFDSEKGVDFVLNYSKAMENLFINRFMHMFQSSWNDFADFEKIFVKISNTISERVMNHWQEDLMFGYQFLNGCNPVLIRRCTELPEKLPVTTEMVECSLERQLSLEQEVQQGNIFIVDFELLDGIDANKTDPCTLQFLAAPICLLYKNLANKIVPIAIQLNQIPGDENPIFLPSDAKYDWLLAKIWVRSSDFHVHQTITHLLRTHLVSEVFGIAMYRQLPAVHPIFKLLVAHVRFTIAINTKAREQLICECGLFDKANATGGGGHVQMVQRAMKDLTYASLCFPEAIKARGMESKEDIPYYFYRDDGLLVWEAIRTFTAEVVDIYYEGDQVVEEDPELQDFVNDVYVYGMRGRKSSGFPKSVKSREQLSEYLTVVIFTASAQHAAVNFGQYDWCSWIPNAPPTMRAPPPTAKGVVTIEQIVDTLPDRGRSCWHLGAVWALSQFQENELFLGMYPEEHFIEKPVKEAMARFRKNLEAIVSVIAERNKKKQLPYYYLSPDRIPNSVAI

THP-1 [10] = experiment: Antiinflammatory activity in PMA-differentiated human THP1 cells assessed as inhibition of TNFalpha production at 0.1 uM pre-incubated for 1 hr before LPS-stimulation for 24 hrs by ELISA; format: functional, cell-based; method in brief: as §1
THP-1 [11] = experiment: Induction of IL-1beta production in PMA-differentiated human THP1 cells at 0.1 uM pre-incubated for 1 hr before LPS-stimulation for 24 hrs by ELISA; format: cell-based; details: thp-1, 24 h; method in brief: as §1
[12] = biological target: T4, NF-kappa-B inhibitor alpha (Homo sapiens) (UniProt P25963); experiment: Inhibition of IkappaBalpha degradation in LPS-stimulated human THP1-XBlue-MD2-CD14 cells at 1 uM pre-incubated for 1 hr before LPS-stimulation for 30 mins by Western blot analysis
T4 sequence (whole entry): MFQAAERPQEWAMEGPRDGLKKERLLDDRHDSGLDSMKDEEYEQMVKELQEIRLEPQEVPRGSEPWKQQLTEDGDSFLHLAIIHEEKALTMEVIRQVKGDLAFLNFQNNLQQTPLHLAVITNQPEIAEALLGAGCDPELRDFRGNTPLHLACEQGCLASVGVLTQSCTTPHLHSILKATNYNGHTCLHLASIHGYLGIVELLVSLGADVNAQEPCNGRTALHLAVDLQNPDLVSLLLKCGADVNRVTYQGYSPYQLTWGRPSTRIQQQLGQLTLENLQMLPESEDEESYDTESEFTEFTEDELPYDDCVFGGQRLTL
Method in brief: (§2)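 THP-1-XBlue-MD2-CD14 cells pretreated with compound (1 μM), then LPS (1 μg/mL) added 1 h later. Lysates taken 30 min after LPS. 9 μg protein run on 12% PAGE, blotted to PVDF, blocked in 5% BSA. Probed for IκB-α, total and phospho p38, ERK1/2 and JNK, with β-actin as reference. ECL chemiluminescence; three independent experiments.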

[13] = biological target: Mitogen-activated protein kinase; ERK1/ERK2 (Homo sapiens) (UniProt P27361+P28482); experiment: Inhibition of ERK1/2 phosphorylation in LPS-stimulated human THP1-XBlue-MD2-CD14 cells at 1 uM pre-incubated for 1 hr before LPS-stimulation for 30 mins by Western blot analysis; method in brief: as §2
Sequence of Mitogen-activated protein kinase; ERK1/ERK2 (Homo sapiens) (P27361 whole entry, looked up): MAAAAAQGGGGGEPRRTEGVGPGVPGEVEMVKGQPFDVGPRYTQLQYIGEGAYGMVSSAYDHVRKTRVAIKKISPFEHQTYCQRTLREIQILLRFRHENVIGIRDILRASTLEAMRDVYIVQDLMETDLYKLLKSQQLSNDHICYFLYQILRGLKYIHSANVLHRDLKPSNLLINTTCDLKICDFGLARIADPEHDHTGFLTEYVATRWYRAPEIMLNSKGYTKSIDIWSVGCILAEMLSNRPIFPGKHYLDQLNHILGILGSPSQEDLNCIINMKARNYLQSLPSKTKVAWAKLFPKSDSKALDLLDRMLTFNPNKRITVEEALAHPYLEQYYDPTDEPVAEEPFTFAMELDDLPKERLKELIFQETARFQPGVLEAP
Sequence of Mitogen-activated protein kinase; ERK1/ERK2 (Homo sapiens) (P28482 whole entry, looked up): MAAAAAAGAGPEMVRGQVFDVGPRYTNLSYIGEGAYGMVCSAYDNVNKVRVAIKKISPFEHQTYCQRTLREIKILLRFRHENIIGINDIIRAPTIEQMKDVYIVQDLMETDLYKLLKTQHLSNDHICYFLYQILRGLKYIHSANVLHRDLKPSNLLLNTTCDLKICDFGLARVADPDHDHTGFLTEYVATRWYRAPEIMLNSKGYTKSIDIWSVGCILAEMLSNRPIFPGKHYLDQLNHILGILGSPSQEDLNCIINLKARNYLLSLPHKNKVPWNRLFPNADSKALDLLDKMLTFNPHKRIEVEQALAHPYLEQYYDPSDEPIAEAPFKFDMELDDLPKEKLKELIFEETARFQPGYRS

[14] = biological target: MAP kinase p38 (Homo sapiens) (UniProt O15264+Q15759+Q16539+P53778); experiment: Inhibition of p38 phosphorylation in LPS-stimulated human THP1-XBlue-MD2-CD14 cells at 1 uM pre-incubated for 1 hr before LPS-stimulation for 30 mins by Western blot analysis; method in brief: as §2
[15] = biological target: c-Jun N-terminal kinase, JNK (Homo sapiens) (UniProt P45983+P53779+P45984); experiment: Inhibition of JNK phosphorylation in LPS-stimulated human THP1-XBlue-MD2-CD14 cells at 1 uM pre-incubated for 1 hr before LPS-stimulation for 30 mins by Western blot analysis; method in brief: as §2

Row | Compound | inhibition (Homo sapiens) | IC50 (THP-1 [1]) [µM] | inhibition (THP-1 [2]) | inhibition (THP-1 [3]) | IC50 [6] [nM] | IC50 [7] [µM] | Ratio IC50 [8] | IC50 ([9]; read-out: IC50) [nM] | other results
1 | C[C@]12C=CC(=O)C=C1CC[C@@H]1[C@@H]2C(=O)C[C@@]2(C)[C@H]1CC[C@]2(O)C(=O)CO | Active | – | – | – | – | – | – | – | –
2 | COc1cc(/C=C/c2ccc(OC)c(CC=C(C)C)c2)cc(OC)c1 | – | > 10 | Active | Active | – | – | – | – | –
3 | CC(C)=CCc1c(O)cc(/C=C/c2ccc(O)cc2O)cc1O | – | > 10 | inactive | – | – | – | – | – | Activity (THP-1 [4]): Toxic; Activity (THP-1 [5]): Toxic
4 | COc1cc(/C=C\c2ccc(OC)c(CC=C(C)C)c2)cc(OC)c1 | Active | > 10 | Active | Active | – | – | – | – | –
5 | COc1ccc(/C=C/c2c(CC=C(C)C)c(O)cc3c2CCC(C)(C)O3)cc1O | – | 3.3 | Active | – | 12600 | 35.5 | 0.36 | – | IC50 [9]: Not Active
6 | COc1ccc(/C=C/c2c(CC=C(C)C)c(O)cc(O)c2CC=C(C)C)cc1 | Active | 2.7 | Active | – | 800 | 4.7 | 0.17 | 1100 | –
7 | COc1ccc(/C=C/c2c(CC=C(C)C)c(O)cc3c2CC(O)C(C)(C)O3)cc1 (stereo not given) | – | 1.8 | inactive | – | – | – | – | – | inhibition (THP-1 [10]): Active; Activity (THP-1 [11]): Toxic
8 | CC(C)=CCc1c(O)cc2c(c1/C=C\c1ccc(O)cc1)CCC(C)(C)O2 | – | 4.9 | Active | – | – | – | – | – | –
9 | CC(C)=CCc1c(O)cc(O)c(CC=C(C)C)c1/C=C/c1ccc(O)cc1 | Active | 12.8 | Active | Active | 400 | 5.7 | 0.07 | 900 | –
10 | C=CC(C)(C)c1cc(/C=C/c2cc(OC)cc(OC)c2)ccc1OC | Active | > 10 | Active | inactive | – | – | – | – | –
11 | COc1ccc(/C=C/c2c(CC=C(C)C)c(O)cc(O)c2CC=C(C)C)cc1O | – | 3.9 | Active | – | 900 | 14.7 | 0.06 | 900 | –
12 | CC1(C)C=Cc2c(O)cc(/C=C/c3ccc(O)cc3)cc2O1 [ARAHYPIN-5] | Active | > 10 | Active | inactive | 13300 | > 20 | – | 2400 | inhibition [12]: Active; inhibition [13]: inactive; inhibition [14]: inactive; inhibition [15]: inactive

— ChEMBL document CHEMBL4339252, “Prenylated Stilbenoids Affect Inflammation by Inhibiting the NF-κB/AP-1 Signaling Pathway and Cyclooxygenases and Lipoxygenase” (J Nat Prod, 2019)
